Measured values from ChEMBL document CHEMBL1149572, “2-Aryl-N-acyl indole derivatives as liver X receptor (LXR) agonists” (Bioorg Med Chem Lett, 2007).
Each block holds one compound with its values, some of them ahead of it.

What was measured:
[1] = molecular target: T1, Oxysterols receptor LXR-beta (Homo sapiens, UniProt P55055); assay: Agonist activity at human LXRbeta receptor transfected in COS7 cells after 16 hrs by reporter transactivation assay relative to GW-3965; format: functional, cell-based; settings: cos-7
T1 sequence (P55055 whole entry): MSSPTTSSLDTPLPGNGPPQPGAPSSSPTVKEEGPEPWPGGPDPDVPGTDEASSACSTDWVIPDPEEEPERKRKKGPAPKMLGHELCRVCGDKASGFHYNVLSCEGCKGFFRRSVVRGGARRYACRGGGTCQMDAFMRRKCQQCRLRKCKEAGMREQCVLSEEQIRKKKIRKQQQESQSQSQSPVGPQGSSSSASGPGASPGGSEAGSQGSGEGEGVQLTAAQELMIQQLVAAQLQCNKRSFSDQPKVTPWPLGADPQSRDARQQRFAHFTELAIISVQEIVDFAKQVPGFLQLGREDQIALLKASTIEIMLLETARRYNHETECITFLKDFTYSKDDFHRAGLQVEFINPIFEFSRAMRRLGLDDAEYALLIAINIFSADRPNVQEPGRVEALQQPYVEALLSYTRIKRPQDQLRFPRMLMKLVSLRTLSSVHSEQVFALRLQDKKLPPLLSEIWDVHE
Outline: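 COS-7 cells were transfected for 24 h with human LXRb, RXRa and an LXR-response-element luciferase reporter, then exposed to vehicle or compound for 16 h. Luciferase in the lysate was quantified and expressed as percent of the maximum induction given by GW3965. Values come from quadruplicates in a single experiment.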

[2] = test system: THP-1; assay: Induction of ABCA1 gene expression in THP1 cells at 10 uM relative to control; format: functional, Homo sapiens
[3] = test system: HepG2; assay: Induction of SREBP1c gene expression in HepG2 cells at 10 uM relative to control; format: functional, Homo sapiens
[4] = test system: THP-1; assay: Induction of cholesterol efflux in THP1 cells at 10 uM relative to control; format: functional, Homo sapiens
Outline: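 THP-1 cells differentiated to macrophages with 200 nM PMA for 30 h. Labelled with 1,2-3H(N)-cholesterol for 18 h alongside acLDL and 200 nM PMA. Exposed to vehicle or compound for 6 h in serum-free medium with 2 mg/ml BSA, then 18 h more with apoA-I added. Supernatant radioactivity read as fold-induction over vehicle. Mean of triplicates, single experiment.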

[5] = test system: HepG2; assay: Induction of Lipogenesis in HepG2 cells at 10 uM relative to control; format: functional, Homo sapiens
Outline: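 HepG2 cells pre-treated with vehicle or compound for 24 h, then given [14C]-glycerol and cultured a further 48 h. Cellular triglycerides extracted, separated by TLC and quantified by phosphorimaging. Lipogenesis expressed as fold-induction over vehicle-only control. Mean of triplicate samples, single experiment.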

[6] = molecular target: T1, Oxysterols receptor LXR-beta; assay: Agonist activity at human LXRbeta receptor after 1 hr by HTRF cofactor recruitment assay; format: functional
Outline: (§1)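 Cofactor recruitment was read by HTRF. Buffer was 50 mM Tris pH 7.5 with 50 mM KCl, 1 mM EDTA, 0.1% BSA and 1 mM DTT. Mixtures were shaken for 1 h at room temperature. Values are means of duplicates from a single experiment.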

[7] = molecular target: T2, Oxysterols receptor LXR-alpha (Homo sapiens, UniProt Q13133); assay: Agonist activity at human LXRalpha receptor after 1 hr by HTRF cofactor recruitment assay; format: functional; outline: as §1
T2 sequence (Q13133 whole entry): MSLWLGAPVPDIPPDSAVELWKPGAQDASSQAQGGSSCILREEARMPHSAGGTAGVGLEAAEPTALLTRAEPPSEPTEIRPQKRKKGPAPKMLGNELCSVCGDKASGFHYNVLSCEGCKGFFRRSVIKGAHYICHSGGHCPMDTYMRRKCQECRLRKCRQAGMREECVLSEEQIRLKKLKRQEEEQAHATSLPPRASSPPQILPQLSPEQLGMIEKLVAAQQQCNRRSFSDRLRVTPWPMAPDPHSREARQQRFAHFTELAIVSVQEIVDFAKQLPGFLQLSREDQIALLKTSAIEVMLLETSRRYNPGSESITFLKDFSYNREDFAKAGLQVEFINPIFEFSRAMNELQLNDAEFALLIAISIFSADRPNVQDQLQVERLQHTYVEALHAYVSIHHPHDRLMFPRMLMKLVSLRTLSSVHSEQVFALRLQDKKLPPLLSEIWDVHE

[8] = molecular target: T1, Oxysterols receptor LXR-beta; assay: Agonist activity at human LXRbeta receptor transfected in COS7 cells after 16 hrs by reporter transactivation assay; format: functional, cell-based, COS-7
Outline: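 COS-7 cells were co-transfected for 24 h with human LXRb, RXRa and a luciferase reporter carrying three tandem LXR response elements. Cells were then treated with vehicle or compound for 16 h, and luciferase activity was measured in the lysate. EC50 was calculated from means of quadruplicates in a single experiment.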

[9] = test system: THP-1; assay: Induction of cholesterol efflux in THP1 cells; format: functional, cell-based; settings: Homo sapiens

SMILES: CC(C)(C)OC(=O)n1c(-c2ccc(CCc3ccc(-c4ccccn4)s3)cc2)cc2ccccc21
- EC50 [6]: 230 nM

SMILES: CC(C)(C)OC(=O)n1c(-c2cccc(CCNS(=O)(=O)c3ccccc3)c2)cc2ccccc21
- EC50 [6]: 420 nM

SMILES: CC(C)(C)OC(=O)n1c(-c2ccc(CC#N)cc2)cc2ccccc21
- EC50 [6]: 300 nM

SMILES: CC(C)(C)OC(=O)n1c(-c2ccc(CNS(=O)(=O)c3ccccc3)cc2)cc2ccccc21
- EC50 [6]: 220 nM

SMILES: CC(C)(C)OC(=O)n1c(-c2ccc(CCC(=O)O)cc2)cc2ccccc21
- EC50 [6]: 220 nM
- EC50 [7]: 1150 nM
- EC50 [8]: 4580 nM
- Efficacy [1]: 76%
- Ratio [2]: 5.5
- EC50 [9]: 7000 nM
- Ratio [4]: 1.4
- Ratio [5]: 1.2

SMILES: CC(C)(C)OC(=O)n1c(-c2ccc(CCNC(=O)c3ccccc3)cc2)cc2ccccc21
- EC50 [6]: 1750 nM

SMILES: CC(C)(C)OC(=O)n1c(-c2ccc(CCC#N)cc2)cc2ccccc21
- EC50 [6]: 130 nM
- EC50 [7]: 1190 nM
- EC50 [8]: 576 nM
- Efficacy [1]: 45%
- Ratio [2]: 6
- Ratio [3]: 2.5
- EC50 [9]: 2470 nM
- Ratio [4]: 2.2
- Ratio [5]: 2.5

SMILES: CC(C)(C)OC(=O)n1c(-c2ccc(/C=C/C(N)=O)cc2)cc2ccccc21
- EC50 [6]: 4900 nM

SMILES: CC(C)(C)OC(=O)n1c(-c2ccc(OCCO)cc2)cc2ccccc21
- EC50 [6]: 420 nM

SMILES: CC(C)(C)OC(=O)n1c(-c2ccc(CCC(=O)Nc3ccccc3)cc2)cc2ccccc21
- EC50 [6]: 1780 nM

SMILES: CC(C)(C)OC(=O)n1c(-c2ccc(CCNS(=O)(=O)c3cccs3)cc2)cc2ccccc21
- EC50 [6]: 58 nM

SMILES: CC(C)CNC(=O)CCc1ccc(-c2cc3ccccc3n2C(=O)OC(C)(C)C)cc1
- EC50 [6]: 1510 nM

SMILES: CC(C)(C)OC(=O)n1c(-c2ccc(CCCO)cc2)cc2ccccc21
- EC50 [6]: 380 nM

SMILES: CC(C)(C)OC(=O)n1c(-c2ccc(CCC(N)=O)cc2)cc2ccccc21
- EC50 [6]: 57 nM
- EC50 [7]: 1110 nM
- EC50 [8]: 285 nM
- Efficacy [1]: 70%
- Ratio [2]: 5.7
- Ratio [3]: 4
- EC50 [9]: 2400 nM
- Ratio [4]: 1.9
- Ratio [5]: 2.7

SMILES: O=C(NCCc1ccc(-c2cc3ccccc3n2C(=O)c2ccccc2)cc1)c1ccccc1
- EC50 [6]: 1780 nM

SMILES: CC(C)(C)OC(=O)n1c(-c2ccc(CNC(=O)c3ccccc3)cc2)cc2ccccc21
- EC50 [6]: 1800 nM

SMILES: CC(C)(C)OC(=O)n1c(-c2ccc(CCCNC(=O)c3ccccc3)cc2)cc2ccccc21
- EC50 [6]: 360 nM

Further lines, with some results ahead:

- Efficacy [1]: 100%
SMILES: O=C(O)Cc1cccc(OCCCN(Cc2cccc(C(F)(F)F)c2Cl)CC(c2ccccc2)c2ccccc2)c1
- Ratio [2]: 10.7
- Ratio [3]: 5.2
- Ratio [4]: 1.8
- Ratio [5]: 2.7

- EC50 [6]: 1320 nM
SMILES: CC(C)(C)OC(=O)n1c(-c2ccc(NS(=O)(=O)c3ccccc3)cc2)cc2ccccc21

- EC50 [6]: 120 nM
SMILES: CC(C)(C)OC(=O)n1c(-c2ccc(CCNS(=O)(=O)c3ccccc3)cc2)cc2ccccc21

- EC50 [6]: 12 nM
- EC50 [7]: 220 nM
- EC50 [8]: 42 nM
- Efficacy [1]: 39%
- EC50 [9]: 51 nM
SMILES: N#CCCc1ccc(-c2cc3ccccc3n2C(=O)c2ccccc2)cc1
- Ratio [2]: 10.3
- Ratio [3]: 5.3
- Ratio [4]: 1.7
- Ratio [5]: 4

- EC50 [6]: 5600 nM
SMILES: CC(C)(C)OC(=O)n1c(-c2ccc(CN)cc2)cc2ccccc21

- Efficacy [1]: 43%
SMILES: CC(C)(C)OC(=O)n1c(-c2ccc3c(c2)CC(NS(=O)(=O)c2ccccc2)C3)cc2ccccc21 (centres undefined)
- Ratio [2]: 8.4
- Ratio [3]: 3.1
- Ratio [4]: 1.6
- Ratio [5]: 3.1

- EC50 [6]: 350 nM
SMILES: CC(C)(C)OC(=O)n1c(-c2ccc(CCCNS(=O)(=O)c3ccccc3)cc2)cc2ccccc21

- EC50 [6]: 490 nM
SMILES: CNC(=O)CCc1ccc(-c2cc3ccccc3n2C(=O)OC(C)(C)C)cc1
